Experimental data: ChEMBL document CHEMBL4354819, “Discovery of Novel Small Molecule Dual Inhibitors Targeting Toll-Like Receptors 7 and 8” (J Med Chem, 2019)
The source made the active and inactive calls. The rule behind the calls is not given here.

Columns and labels:
[1] = biological target: T1, Toll-like receptor 7 (Homo sapiens) (UniProt Q9NYK1); assay: Inhibition of human TLR7 expressed in HEK293 cells assessed as reduction in R848-induced NFkappaB production incubated for 16 hrs by quanti-blue SEAP assay; type: cell-based
T1 sequence (whole entry): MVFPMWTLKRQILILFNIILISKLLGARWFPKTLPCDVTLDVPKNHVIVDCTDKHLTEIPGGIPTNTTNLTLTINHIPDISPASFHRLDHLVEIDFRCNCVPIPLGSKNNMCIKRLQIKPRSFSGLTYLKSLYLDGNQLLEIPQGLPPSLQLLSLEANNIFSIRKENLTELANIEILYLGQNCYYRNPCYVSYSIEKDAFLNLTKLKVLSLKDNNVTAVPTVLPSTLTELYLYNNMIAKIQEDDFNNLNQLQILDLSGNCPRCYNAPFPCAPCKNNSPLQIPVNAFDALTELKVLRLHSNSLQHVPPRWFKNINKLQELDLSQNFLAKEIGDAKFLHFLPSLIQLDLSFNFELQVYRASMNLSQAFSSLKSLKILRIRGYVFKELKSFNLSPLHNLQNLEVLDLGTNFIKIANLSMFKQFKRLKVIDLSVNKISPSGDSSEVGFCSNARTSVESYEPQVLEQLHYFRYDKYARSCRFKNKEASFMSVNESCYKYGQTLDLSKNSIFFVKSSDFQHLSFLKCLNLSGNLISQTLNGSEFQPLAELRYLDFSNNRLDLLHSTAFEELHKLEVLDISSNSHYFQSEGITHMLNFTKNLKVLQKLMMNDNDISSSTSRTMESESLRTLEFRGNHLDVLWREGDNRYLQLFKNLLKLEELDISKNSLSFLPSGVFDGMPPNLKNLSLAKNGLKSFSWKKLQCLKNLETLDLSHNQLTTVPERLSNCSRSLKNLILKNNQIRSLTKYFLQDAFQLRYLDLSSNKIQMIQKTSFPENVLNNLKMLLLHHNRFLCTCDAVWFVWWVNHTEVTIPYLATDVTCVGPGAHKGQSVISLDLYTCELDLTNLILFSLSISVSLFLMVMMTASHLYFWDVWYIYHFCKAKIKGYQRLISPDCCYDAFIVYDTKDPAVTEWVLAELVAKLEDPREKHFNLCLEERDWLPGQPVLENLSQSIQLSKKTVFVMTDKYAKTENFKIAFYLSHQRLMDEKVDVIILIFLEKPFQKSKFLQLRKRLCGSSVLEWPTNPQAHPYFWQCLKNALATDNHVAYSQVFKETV
Summary of the method: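 HEK 293-Blue cells stably expressing hTLR7 or hTLR8 with an inducible SEAP reporter were incubated 16 h with compound under 1 µg/mL R848 stimulation. SEAP was read at 620 nm. Data were normalized to the R848 control, and IC50 was taken from concentration-response curves. […] Mean ± s.d., n = 3 independent experiments.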

[2] = tested on: THP-1; assay: Inhibition of IFN mediated immune response in human THP1 cells assessed as inhibition of 3p-hpRNA-induced RIG1 signalling pathway at 5 to 20 uM incubated for 16 hrs by luciferase assay; type: functional, cell-based
Summary of the method: (§1)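 THP1-Dual monocytes carrying Lucia luciferase and SEAP reporters were stimulated with 3p-hpRNA (RIG-I agonist) or Y-form dsDNA G3-YSD (cGAS agonist), with or without compound. Secreted Lucia luciferase luminescence was measured as the type I IFN read-out. Mean ± s.d., n = 3 independent experiments.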

[3] = tested on: THP-1; assay: Inhibition of IFN mediated immune response in human THP1 cells assessed as inhibition of G3-YSD-induced cGAS signalling pathway at 5 to 20 uM incubated for 16 hrs by luciferase assay; type: functional, cell-based; summary of the method: as §1
[4] = biological target: T2, Toll-like receptor 8 (Homo sapiens, UniProt Q9NR97); assay: Inhibition of human TLR8 expressed in HEK293 cells assessed as reduction in ssRNA-induced NFkappaB production incubated for 16 hrs by quanti-blue SEAP assay; type: cell-based
T2 sequence (Q9NR97 whole entry): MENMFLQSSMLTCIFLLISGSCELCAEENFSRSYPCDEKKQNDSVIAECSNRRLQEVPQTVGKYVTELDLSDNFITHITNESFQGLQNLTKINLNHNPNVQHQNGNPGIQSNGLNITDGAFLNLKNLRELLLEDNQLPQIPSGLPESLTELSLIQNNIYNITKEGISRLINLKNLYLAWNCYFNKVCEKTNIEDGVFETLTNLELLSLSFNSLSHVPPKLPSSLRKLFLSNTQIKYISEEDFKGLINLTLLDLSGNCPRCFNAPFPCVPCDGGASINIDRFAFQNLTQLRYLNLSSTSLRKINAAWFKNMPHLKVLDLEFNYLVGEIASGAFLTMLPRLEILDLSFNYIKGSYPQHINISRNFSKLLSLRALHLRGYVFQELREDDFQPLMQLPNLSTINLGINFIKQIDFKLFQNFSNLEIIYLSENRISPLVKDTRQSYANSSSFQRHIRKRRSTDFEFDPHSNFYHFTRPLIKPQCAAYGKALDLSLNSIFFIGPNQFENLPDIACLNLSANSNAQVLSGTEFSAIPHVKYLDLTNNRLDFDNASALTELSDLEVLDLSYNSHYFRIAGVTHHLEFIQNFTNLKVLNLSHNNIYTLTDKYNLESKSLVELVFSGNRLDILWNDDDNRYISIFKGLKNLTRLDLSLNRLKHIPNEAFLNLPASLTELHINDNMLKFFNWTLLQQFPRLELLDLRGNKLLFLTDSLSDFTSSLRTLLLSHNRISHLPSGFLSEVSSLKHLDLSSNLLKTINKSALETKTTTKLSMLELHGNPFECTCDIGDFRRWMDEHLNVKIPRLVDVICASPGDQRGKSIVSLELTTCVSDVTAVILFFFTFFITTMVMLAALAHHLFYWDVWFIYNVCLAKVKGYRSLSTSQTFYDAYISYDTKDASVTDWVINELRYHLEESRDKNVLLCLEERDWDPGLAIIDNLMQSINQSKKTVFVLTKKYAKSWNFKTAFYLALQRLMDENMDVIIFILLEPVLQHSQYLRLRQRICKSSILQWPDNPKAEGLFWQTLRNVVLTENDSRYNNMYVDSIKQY
Summary of the method: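 HEK 293 hTLR8 SEAP reporter cells were stimulated with ssRNA (ssRNA-Lyo-40) and incubated with compound for 16 h. Data were normalized as (raw − untreated)/(ligand + solvent − untreated), with ligand + solvent set as 100%. Mean ± s.d., n = 3 independent experiments.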

[5] = tested on: THP-1; assay: Inhibition of IFN mediated immune response in human THP1 cells assessed as inhibition of 3p-hpRNA-induced RIG1 signalling pathway at 20 uM incubated for 16 hrs by luciferase assay; type: functional, cell-based; summary of the method: as §1

O=C(Nc1ccc(Oc2cc(C(F)(F)F)cc(C(F)(F)F)c2)cc1)c1c(F)cccc1Cl
inhibition [1]: Dose-dependent effect

O=C(Nc1ccc(Oc2cncc(C(F)(F)F)c2)cc1)c1c(F)cccc1Cl
inhibition [2]: Active | inhibition [3]: Active

O=[N+]([O-])c1c(I)cccc1Oc1ccc(-c2nnco2)cc1
IC50 [4]: 620 nM | inhibition [5]: Active
